The values below come from ChEMBL document CHEMBL1143577, “Syntheses and biological activities of rebeccamycin analogues with uncommon sugars” (J Med Chem, 2005).

A value given as a limit tells only on which side of the number the result lay.

One test has as its system SW-620. Put plainly: Inhibitory concentration against SW620 colorectal carcinoma cell line in MTS assay. The test is classed as functional, cell-based, Homo sapiens. In outline:
(§1)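 Cells grown in RPMI 1640 with 10% FBS, 1% nonessential amino acids, penicillin-streptomycin, 37 °C, 5% CO2. Exponentially growing cells were then exposed to a range of compound concentrations for 72 h. MTS (2 mg/mL) plus PMS (25 µM) was added for 3 h, and absorbance was read at 490 nm. IC50 came from dose-response curves of % growth versus untreated control.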

Another test concerns K562. Kind of test: Inhibitory concentration against […] leukemia cell line in MTS assay. The test is classed as functional, cell-based. As to conditions: Homo sapiens. In short, it runs like this:
as §1
(Tetrazolium assays rely on reduction of a dye to a coloured formazan, in cell work by metabolically active cells.)

For orientation: IC50 means the concentration needed to halve the response being measured. Low readings indicate inhibition by little substance, high ones a need for much substance. Consider `CC1OC(n2c3ccccc3c3c4c(c5c6ccccc6[nH]c5c32)C(=O)N(C)C4=O)CC(O)C1O` (stereo in doubt; 6), for which the IC50 in the test with SW-620 (sw-620) came to 34 µM.
As for `O=C1c2c(c3c4ccccc4n(C4OC(CO)C(O)C(O)C4O)c3c3[nH]c4ccccc4c23)C(=O)N1CCCn1ccnc1` (stereo not drawn), the 50% inhibitory concentration (IC50) worked out at 4 µM with K562 and 2 µM in the test with SW-620 (Homo sapiens, SW-620).
With `CC1OC(n2c3ccccc3c3c4c(c5c6ccccc6[nH]c5c32)C(=O)OC4=O)CC(N)C1O` (stereo not drawn), the IC50 is 55 µM in the test with K562 and above 100 µM in the test on SW-620 (Homo sapiens, SW-620).
On to `CC1OC(n2c3ccccc3c3c4c(c5c6ccccc6[nH]c5c32)C(=O)N(C)C4=O)CC(O)C1O` (stereo in doubt; 5), for which the concentration for half-maximal inhibition (IC50) in the test on K562 was found to be 26 µM; in the test on SW-620 (Homo sapiens, SW-620), 24 µM.
The like results for `CC1OC(n2c3ccccc3c3c4c(c5c6ccccc6[nH]c5c32)C(=O)N(N)C4=O)CC(O)C1O` (stereo not drawn) were, in that order, above 100 µM and above 100 µM.
Regarding `O=C1c2c(c3c4ccccc4n(C4OC(COCc5ccccc5)C(OCc5ccccc5)C(OCc5ccccc5)C4OCc4ccccc4)c3c3[nH]c4ccccc4c23)C(=O)N1CCCn1ccnc1` (stereo not drawn), the half-maximal inhibitory concentration (IC50) in the test on K562 is above 50 µM; in the test with SW-620 (Homo sapiens, SW-620) it was above 50 µM.
Regarding `CO[C@H]1[C@H](O)[C@@H](O)[C@H](n2c3c(Cl)cccc3c3c4c(c5c6cccc(Cl)c6[nH]c5c32)C(=O)NC4=O)O[C@@H]1CO` [REBECCAMYCIN], the IC50 in the test on K562 was 6 µM; in the test on SW-620 (Homo sapiens, SW-620), 4 µM.
For the compound `CN1C(=O)c2c(c3c4ccccc4[nH]c3c3[nH]c4ccccc4c23)C1=O`, the IC50 was 40 µM in the test on K562 and above 100 µM in the test on SW-620 (Homo sapiens, SW-620).
Take `CC1OC(n2c3ccccc3c3c4c(c5c6ccccc6[nH]c5c32)C(=O)N(C)C4=O)CC(NCc2ccccc2)C1O` (stereo not drawn): the IC50 in the test on K562 is 34 µM; in the test with SW-620 (Homo sapiens, SW-620), above 100 µM.
With `CN1C(=O)c2c(c3c4ccccc4n(C4OC(CO)C(O)C(O)C4O)c3c3[nH]c4ccccc4c23)C1=O` (stereo not drawn), the IC50 in the test on K562 was 3 µM; in the test on SW-620 (Homo sapiens, SW-620) it was 5 µM.
Regarding `CC1OC(n2c3ccccc3c3c4c(c5c6ccccc6[nH]c5c32)C(=O)OC4=O)CC(NCc2ccccc2)C1O` (stereo not drawn), the IC50 with K562 stood at 53 µM; with SW-620 (Homo sapiens, SW-620), 76 µM.
For the compound `CN1C(=O)c2c(c3c4ccccc4n(C4CC(O)C(O)C(CO)O4)c3c3[nH]c4ccccc4c23)C1=O` (stereo not drawn), the IC50 is 12 µM in the test on K562 and 13 µM in the test on SW-620 (Homo sapiens, SW-620).
